The results in this text go back to ChEMBL document CHEMBL5154735, “Interaction of A3 adenosine receptor ligands with the human multidrug transporter ABCG2” (Eur J Med Chem, 2022).

SMILES strings stand for the structures.

Data set [1] has as its target T1, ABCG2 (Homo sapiens, UniProt Q9UNQ0).
T1 sequence (Q9UNQ0 whole entry): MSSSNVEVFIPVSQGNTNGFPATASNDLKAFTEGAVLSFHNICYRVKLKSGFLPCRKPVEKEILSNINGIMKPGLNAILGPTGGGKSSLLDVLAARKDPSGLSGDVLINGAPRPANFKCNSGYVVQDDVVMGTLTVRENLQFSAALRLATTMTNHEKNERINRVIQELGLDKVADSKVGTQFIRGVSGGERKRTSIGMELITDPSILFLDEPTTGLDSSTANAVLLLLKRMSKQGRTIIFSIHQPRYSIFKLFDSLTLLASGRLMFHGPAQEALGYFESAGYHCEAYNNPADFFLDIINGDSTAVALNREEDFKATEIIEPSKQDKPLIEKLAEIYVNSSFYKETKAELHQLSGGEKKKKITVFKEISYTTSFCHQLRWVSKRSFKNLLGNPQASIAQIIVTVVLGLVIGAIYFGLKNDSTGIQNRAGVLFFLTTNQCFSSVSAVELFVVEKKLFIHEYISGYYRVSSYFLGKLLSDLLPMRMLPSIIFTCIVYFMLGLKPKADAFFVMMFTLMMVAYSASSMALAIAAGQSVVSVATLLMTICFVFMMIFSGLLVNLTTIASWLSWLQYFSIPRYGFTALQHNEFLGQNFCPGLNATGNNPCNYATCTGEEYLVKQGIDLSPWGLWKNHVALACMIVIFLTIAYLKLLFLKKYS
The data set can be described thus: Inhibition of human ABCG2 in human R5 cells assessed as inhibition of mitoxantrone efflux at 10 uM measured by flow cytometric analysis relative to control. Format: cell-based. The following applies: probe mitoxantrone. In outline:
(§1)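 HEK293 cells transfected with full-length ABCG2 (R-5) or empty pcDNA vector, grown in MEM with 10% FBS and 2 mg/ml G418. Cells incubated in IMDM with 5% FBS, 5 μM mitoxantrone (final) ± compound, 37°C for 45 min. Washed in cold IMDM, resuspended in cold PBS with 1% BSA, read by flow cytometry.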

For another data set, the target named is T2, Adenosine receptor A3 (Homo sapiens, UniProt P0DMS8).
T2 sequence (P0DMS8 whole entry): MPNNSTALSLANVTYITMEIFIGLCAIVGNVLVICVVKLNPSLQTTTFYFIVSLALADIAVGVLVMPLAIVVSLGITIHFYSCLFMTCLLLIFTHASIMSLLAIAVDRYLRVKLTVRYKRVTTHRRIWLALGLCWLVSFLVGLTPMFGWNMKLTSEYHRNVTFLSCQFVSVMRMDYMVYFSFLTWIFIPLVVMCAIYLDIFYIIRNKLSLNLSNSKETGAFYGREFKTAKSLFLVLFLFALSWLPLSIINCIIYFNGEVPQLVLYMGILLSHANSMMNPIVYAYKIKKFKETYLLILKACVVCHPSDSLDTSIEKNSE
The data set can be described thus: Binding affinity towards human adenosine A3 receptor.

Data set [2] has as its target T3, Broad substrate specificity ATP-binding cassette transporter ABCG2 (Homo sapiens, UniProt Q9UNQ0).
T3 sequence (Q9UNQ0 whole entry): T1 sequence (Q9UNQ0 whole entry)
Kind of data set: Inhibition of human ABCG2 in human R5 cells assessed as inhibition of mitoxantrone efflux measured by flow cytometric analysis. Format: cell-based. An outline of the steps:
as §1
Background: Flow cytometry measures light scatter and fluorescence of single cells or particles in a stream.

Data set [3] has as its target T1, ABCG2. The data set can be described thus: Activation of human ABCG2-mediated ATPase activity preincubated for 2 mins followed by ATP addition at 100 nM and measured after 20 mins by colorimetric assay relative to control. The settings on record: read-out: Activity. In outline: (§2)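 Total membrane vesicles from High-Five insect cells expressing human ABCG2 (hypotonic lysis, differential centrifugation), 10 μg protein/tube, in MES-Tris pH 6.8 buffer with KCl, MgCl2, NaN3, EGTA, ouabain, DTT. Compound in DMSO added ± sodium orthovanadate (0.3 mM), DMSO control. Preincubated 2 min at 37°C, then 5 mM ATP, 20 min. SDS stop, Pi measured colorimetrically. Three independent experiments in duplicate, mean ± SE.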

The target of data set [4] is T3, Broad substrate specificity ATP-binding cassette transporter ABCG2. The data set can be described thus: Activation of human ABCG2-mediated ATPase activity preincubated for 2 mins followed by ATP addition and measured after 20 mins by colorimetric assay. An outline of the steps: as §2
The target in data set [5] is T1, ABCG2. The data set can be described thus: Activation of human ABCG2-mediated ATPase activity preincubated for 2 mins followed by ATP addition at 10 M and measured after 20 mins by colorimetric assay relative to control. The following applies: read-out: Activity. Also noted: dose or concentration left out as unconfirmed. An outline of the steps:
as §2

Data set [6] deals with T1, ABCG2. The data set can be described thus: Activation of human ABCG2-mediated ATPase activity preincubated for 2 mins followed by ATP addition at 2.5 M and measured after 20 mins by colorimetric assay relative to control. More on the design: dose or concentration left out as unconfirmed. The following applies: read-out: Activity. In outline:
as §2

Data set [7] addresses T1, ABCG2. Kind of data set: Effect on human ABCG2 transporter preincubated for 2 mins followed by ATP addition assessed as basal ATPase activity at 2.5 uM and measured after 20 mins by colorimetric assay relative to control. The settings on record: read-out: Activity. An outline of the steps:
as §2

Data set [8] has as its target T1, ABCG2. The data set can be described thus: Activation of human ABCG2-mediated ATPase activity preincubated for 2 mins followed by ATP addition at 10 uM and measured after 20 mins by colorimetric assay relative to control. The following applies: read-out: Activity. In outline:
as §2

Data set [9] has as its target T1, ABCG2. Kind of data set: Activation of human ABCG2-mediated ATPase activity preincubated for 2 mins followed by ATP addition at 2.5 uM and measured after 20 mins by colorimetric assay relative to control. The settings on record: read-out: Activity. An outline of the steps: as §2
The target of data set [10] is T1, ABCG2. Kind of data set: Effect on human ABCG2 transporter preincubated for 2 mins followed by ATP addition assessed as basal ATPase activity at 10 uM and measured after 20 mins by colorimetric assay relative to control. The following applies: read-out: Activity. An outline of the steps: as §2
Data set [11] concerns the target T1, ABCG2. The data set can be described thus: Inhibition of human ABCG2-mediated ATPase activity preincubated for 2 mins followed by ATP addition at 10 uM and measured after 20 mins by colorimetric assay relative to control. In outline:
as §2

For data set [12], the target named is T3, Broad substrate specificity ATP-binding cassette transporter ABCG2. Kind of data set: Inhibition of human ABCG2-mediated ATPase activity preincubated for 2 mins followed by ATP addition and measured after 20 mins by colorimetric assay. An outline of the steps: as §2
The target of data set [13] is T1, ABCG2. The data set can be described thus: Inhibition of human ABCG2-mediated ATPase activity preincubated for 2 mins followed by ATP addition at 2.5 uM and measured after 20 mins by colorimetric assay relative to control. An outline of the steps: as §2

Broadly, the inhibition is the relative decrease from the control value, in per cent. As usually defined, the Ki is the dissociation constant of the complex between target and ligand, obtained from inhibition or displacement. By IC50 is commonly meant the concentration that gives 50% inhibition. In general, EC50 refers to the midpoint of the concentration-response curve. Regarding `COc1cc(CCNC2=NC(C#Cc3ccc(Cl)s3)=NC3=NC=NC32)ccc1O` (stereo unspecified), the inhibition at 10 µM at ABCG2 [1] was found to be 110%. At Adenosine receptor A3, this compound gave a Ki of 6820 nM. Besides, in data set [2], the IC50 is 4980 nM. Further, the activity at 20 min, 0.1 µM at ABCG2 [3] amounted to 111%. The response in [4] was half-maximal at 13.2 nM (EC50).
For `Fc1ccc(C#CC2=NC3=NC=NC3C(NCc3cccc(Cl)c3)=N2)cc1F` (stereo unspecified), the inhibition at 10 µM on ABCG2 [1] was found to be 81.4%. The Ki on Adenosine receptor A3 is no less than 99 nM. In addition, the activity at 20 min worked out at 164% at ABCG2 [5] and 165% at ABCG2 [6]. In addition, the EC50 in data set [4] was 50 nM.
Turning to `CNC(=O)C12CC1[C@@H](n1cnc3cnc(C#Cc4ccc(F)c(F)c4)nc31)[C@H](O)[C@@H]2O` (single isomer, unassigned), on ABCG2 [7], the activity at 20 min, 2.5 µM is no more than 30%. For the same compound, on ABCG2 [8], the activity at 20 min, 10 µM stood at 64.2%.
For `CNC(=O)C12CC1[C@@H](n1cnc3c(N[C@H]4C[C@@H]4c4ccc(F)c(F)c4)nc(C#Cc4cccc(F)c4)nc31)[C@H](O)[C@@H]2O` (single isomer, unassigned), the activity at 20 min, 2.5 µM at ABCG2 [9] was found to be 101%. In addition, the inhibition at 10 µM on ABCG2 [1] is 97.2%. For the same compound, the EC50 in [4] amounted to 14 nM.
The corresponding values for `CNC(=O)C12CC1[C@@H](n1cnc3c(N[C@@H]4C[C@H]4c4ccc(F)c(F)c4)nc(C#Cc4cccc(F)c4)nc31)[C@H](O)[C@@H]2O` (single isomer, unassigned) are 74.8%, 97.4% and 13 nM.
As for `CNC(=O)C12CC1[C@@H](n1cnc3c(NCc4cccc(Cl)c4)nc(C#Cc4cccc(Cl)c4)nc31)[C@H](O)[C@@H]2O` (single isomer, unassigned), the activity at 20 min, 2.5 µM on ABCG2 [9] turned out to be 49.3%. In addition, the activity at 20 min, 10 µM on ABCG2 [10] was no more than 30%.
For `CNC(=O)C12CC1[C@@H](n1cnc3c(NCc4cccc(Cl)c4)nc(C#Cc4ccccc4)nc31)[C@H](O)[C@@H]2O` (single isomer, unassigned), the activity at 20 min, 2.5 µM at ABCG2 [9] turned out to be 51.3%. On ABCG2 [10], the activity at 20 min, 10 µM was no more than 30%.
For `OCC12CC1[C@@H](n1cnc3c(NCc4cccc(-n5cc(-c6ccc(F)c(F)c6)nn5)c4)nc(C#Cc4ccc(F)cc4)nc31)[C@H](O)[C@@H]2O` (single isomer, unassigned), on ABCG2 [7], the activity at 20 min, 2.5 µM is no more than 30%. For the same compound, the activity at 20 min, 10 µM on ABCG2 [10] is no more than 30%.
As to `CNC(=O)C12CC1[C@@H](n1cnc3c(NCc4cccc(-n5cc(-c6ccc(F)c(F)c6)nn5)c4)nc(C#Cc4ccc(F)cc4)nc31)[C@H](O)[C@@H]2O` (single isomer, unassigned), the inhibition at 20 min, 10 µM against ABCG2 [11] came out at 74.7%. Moreover, the IC50 in [12] was 2590 nM. The inhibition at 10 µM on ABCG2 [1] came to 102%. Also, the inhibition at 20 min, 2.5 µM against ABCG2 [13] was 54.4%.
`CNC(=O)C12CC1[C@@H](n1cnc3c(NCc4cccc(-n5cc(-c6ccc(F)c(F)c6)nn5)c4)nc(C#Cc4ccc(F)c(F)c4)nc31)[C@H](O)[C@@H]2O` (single isomer, unassigned) returned an IC50 in data set [12] of 2570 nM. Also, on ABCG2 [1], the inhibition at 10 µM came out at 92.5%. Further, the inhibition at 20 min, 2.5 µM against ABCG2 [13] stood at 43.5%.
